Measurements taken from ChEMBL document CHEMBL4308921, “Structure-Activity Relationships of Central Nervous System Penetration by Fatty Acid Amide Hydrolase (FAAH)-Targeted Thyromimetic Prodrugs” (ACS Med Chem Lett, 2019).
Active and inactive are the calls of the source. No cut-off for these calls is given here.

What was measured:
[1] = target: T1, Thyroid hormone receptor alpha (Homo sapiens) (UniProt P10827); test: Agonist activity at human TRalpha treated at 1 hr post FAAH inhibitor PF-3845 treatment and measured after 24 hrs by cell based luciferase reporter gene assay
T1 sequence (whole entry): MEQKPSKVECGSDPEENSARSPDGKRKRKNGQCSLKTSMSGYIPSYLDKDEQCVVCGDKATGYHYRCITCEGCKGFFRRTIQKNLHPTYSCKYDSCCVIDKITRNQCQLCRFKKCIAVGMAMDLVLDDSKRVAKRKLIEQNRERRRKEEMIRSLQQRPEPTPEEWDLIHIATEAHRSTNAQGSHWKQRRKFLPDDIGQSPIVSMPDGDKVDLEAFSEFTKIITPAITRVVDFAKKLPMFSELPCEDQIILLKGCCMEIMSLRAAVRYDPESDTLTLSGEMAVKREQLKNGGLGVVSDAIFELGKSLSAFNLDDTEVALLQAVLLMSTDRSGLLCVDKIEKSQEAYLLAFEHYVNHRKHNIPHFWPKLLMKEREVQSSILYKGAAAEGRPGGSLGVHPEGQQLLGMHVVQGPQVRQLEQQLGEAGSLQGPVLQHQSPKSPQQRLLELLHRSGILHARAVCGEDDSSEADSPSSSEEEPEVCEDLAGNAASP
How it was run: (§1)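 A plate-based luciferase reporter assay measured TRα or TRβ activation as dose-response curves, run in the presence of the FAAH inhibitor PF-3845. Data are mean ± SEM, n = 3.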

[2] = target: T2, Fatty-acid amide hydrolase 1 (Homo sapiens, UniProt O00519); test: Prodrug activation in COS7 cells overexpressing human FAAH assessed as FAAH-mediated sobetirome formation by measuring compound hydrolysis rate at 100 uM by LC-MS/MS analysis; format: cell-based
T2 sequence (O00519 whole entry): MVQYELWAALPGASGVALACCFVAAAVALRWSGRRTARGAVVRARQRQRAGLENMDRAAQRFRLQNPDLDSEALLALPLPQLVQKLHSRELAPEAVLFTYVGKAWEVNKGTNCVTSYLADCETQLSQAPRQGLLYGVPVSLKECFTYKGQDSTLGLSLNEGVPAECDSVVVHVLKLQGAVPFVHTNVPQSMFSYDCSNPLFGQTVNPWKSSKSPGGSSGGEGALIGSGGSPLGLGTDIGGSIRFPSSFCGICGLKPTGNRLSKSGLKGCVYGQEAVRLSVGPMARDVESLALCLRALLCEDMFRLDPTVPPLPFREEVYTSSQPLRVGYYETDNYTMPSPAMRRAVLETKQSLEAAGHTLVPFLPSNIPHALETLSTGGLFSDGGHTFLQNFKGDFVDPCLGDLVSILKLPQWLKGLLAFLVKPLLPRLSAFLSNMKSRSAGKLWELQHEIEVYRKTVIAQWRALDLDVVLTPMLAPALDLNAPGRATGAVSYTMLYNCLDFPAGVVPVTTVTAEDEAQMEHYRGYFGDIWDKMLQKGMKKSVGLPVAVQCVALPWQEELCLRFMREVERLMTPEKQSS
How it was run: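 Hydrolysis kinetics were measured in homogenate of COS-7 cells overexpressing human FAAH, with prodrug substrate at 100 µM. Rate is given as nmol mg-1 min-1, mean ± SEM, n = 3.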

[3] = AUC (0 to 24 hrs) in C57BL/6 mouse brain assessed as sobetirome level at 9.15 umol/kg, po via gavage by LC-MS/MS analysis; format: ADME, organism-based; design: dose 9.15 umol/kg, time < 24 hr, route oral; settings: in vivo
[4] = Oral bioavailability in C57BL/6 mouse at 9.15 umol/kg administered via gavage by LC-MS/MS analysis; format: ADME, organism-based; settings: in vivo
[5] = AUC (0 to 24 hrs) in C57BL/6 mouse brain assessed as sobetirome level at 9.15 umol/kg, iv by LC-MS/MS analysis; format: ADME, organism-based; design: dose 9.15 umol/kg, time < 24 hr, route intravenous; settings: in vivo
[6] = Brain to serum permeability coefficient, Kp of the compound in C57BL/6 mouse assessed as sobetirome level at 9.15 umol/kg, po via gavage measured up to 24 hrs by LC-MS/MS analysis; format: ADME, organism-based
[7] = target: T3, Thyroid hormone receptor beta (Homo sapiens) (UniProt P10828); test: Agonist activity at human TRbeta treated at 1 hr post FAAH inhibitor PF-3845 treatment and measured after 24 hrs by cell based luciferase reporter gene assay; how it was run: as §1
T3 sequence (whole entry): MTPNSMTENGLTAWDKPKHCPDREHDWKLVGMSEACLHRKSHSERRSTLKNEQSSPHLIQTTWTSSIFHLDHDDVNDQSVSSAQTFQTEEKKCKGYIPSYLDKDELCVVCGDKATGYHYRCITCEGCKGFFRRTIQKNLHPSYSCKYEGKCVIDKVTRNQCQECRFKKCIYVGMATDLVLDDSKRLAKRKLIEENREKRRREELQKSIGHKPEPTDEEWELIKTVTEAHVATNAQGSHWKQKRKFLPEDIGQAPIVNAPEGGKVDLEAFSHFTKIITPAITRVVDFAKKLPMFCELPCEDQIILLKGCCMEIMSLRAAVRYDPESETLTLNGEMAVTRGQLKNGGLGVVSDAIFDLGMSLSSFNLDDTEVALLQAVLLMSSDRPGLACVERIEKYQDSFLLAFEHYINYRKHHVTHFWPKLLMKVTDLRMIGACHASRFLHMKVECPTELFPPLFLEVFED

[8] = Brain to serum permeability coefficient, Kp of the compound in C57BL/6 mouse assessed as sobetirome level at 3.05 umol/kg, ip after 1 hr by LC-MS/MS analysis; format: ADME, organism-based
[9] = Clearance in C57BL/6 mouse at 9.15 umol/kg, iv by LC-MS/MS analysis; format: ADME, organism-based; settings: in vivo
[10] = Tmax in C57BL/6 mouse serum assessed as sobetirome level at 9.15 umol/kg, iv by LC-MS/MS analysis; format: ADME, organism-based; settings: in vivo
[11] = Terminal half life in C57BL/6 mouse at 9.15 umol/kg, iv by LC-MS/MS analysis; format: ADME, organism-based; settings: in vivo, read-out: beta t1/2 (converted)
[12] = Prodrug activation in C57BL/6 mouse brain assessed as FAAH-mediated sobetirome formation at 3.05 umol/kg, ip after 1 hr by LC-MS/MS analysis; format: organism-based; settings: in vivo
[13] = Brain to serum permeability coefficient, Kp of the compound in C57BL/6 mouse assessed as sobetirome level at 9.15 umol/kg, iv measured up to 24 hrs by LC-MS/MS analysis; format: ADME, organism-based
[14] = Tmax in C57BL/6 mouse brain assessed as sobetirome level at 9.15 umol/kg, iv by LC-MS/MS analysis; format: ADME, organism-based; settings: in vivo
[15] = Prodrug activation in C57BL/6 mouse serum assessed as FAAH-mediated sobetirome formation at 3.05 umol/kg, ip after 1 hr by LC-MS/MS analysis; format: organism-based; settings: in vivo

Question: Which results are given for `CNC(=O)COc1cc(C)c(Cc2ccc(O)c(C(C)C)c2)c(C)c1`?
Answer: Activity [1]: Active; Drug metabolism [2]: 3.2 nmol/mg/min; AUC [3]: 378 ng·h/g; bioavailability [4]: 19.5%; AUC [5]: 694 ng·h/g; Kp [6]: 0.44; Activity [7]: Active; Kp [8]: 3.17; clearance [9]: 91.7 mL/min/kg; Tmax [10]: 0.5 h; half-life [11]: 8.8 h; Drug uptake [12]: 53.1 ng/g; Kp [13]: 0.82; Tmax [14]: 0.5 h; Drug uptake [15]: 17.2 ng/g
